The values that follow come from ChEMBL document CHEMBL3875159, “High-affinity small molecular blockers of mixed lineage leukemia 1 (MLL1)-WDR5 interaction inhibit MLL1 complex H3K4 methyltransferase activity” (Eur J Med Chem, 2016).

Activity calls are given as the source filed them. No cut-off for these calls is given here.

Experiment [1] deals with T1, Histone-lysine N-methyltransferase 2A/WDR5 (Homo sapiens) (UniProt P61964+Q03164). Description: Inhibition of MLL1-WDR5 protein-protein interaction in human MV4-11 cells harboring MLL-AF4 fusion protein assessed as inhibition of Hoxa9 gene expression at 2.5 uM after 7 days by RT-PCR method relative to control. The format is cell-based. The essentials: (§1)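 MV4-11 cells treated for 7 days at 0.625, 1.25, 2.5 and 10 μM, with a DMSO control. Hoxa9 and Meis-1 expression was measured by RT-PCR and compared with the untreated blank control group (*p < 0.05, **p < 0.01).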

The target of experiment [2] is T1, Histone-lysine N-methyltransferase 2A/WDR5 (Homo sapiens). Briefly: Inhibition of MLL1-WDR5 protein-protein interaction in human MV4-11 cells harboring MLL-AF4 fusion protein assessed as inhibition of MLL1 histone methyltransferase activity by measuring reduction in H3K4me1 level at 5 uM after 7 days by Western blot method. It is filed as cell-based. The essentials: (§2)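 MV4-11 cells were exposed to a range of concentrations for 7 days. H3K4me1 and H3K4me2 were detected by western blotting with β-actin as loading control.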
In general terms: Immunoblotting shows a protein as a band on a membrane.

Experiment [3] has the same target. Description: Inhibition of MLL1-WDR5 protein-protein interaction in human MV4-11 cells harboring MLL-AF4 fusion protein assessed as inhibition of Hoxa9 gene expression at 10 uM after 7 days by RT-PCR method relative to control. It is filed as cell-based. The essentials:
(§3)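 MV4-11 cells were treated with DMSO or 0.625, 1.25, 2.5 or 10 μM compound for 7 days. Hoxa9 and Meis-1 expression was measured by RT-PCR against DMSO control. Significance was tested versus the nontreated blank control.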

Experiment [4] has as its system MV4-11. Briefly: Induction of apoptosis in human MV4-11 cells harboring MLL-AF4 fusion protein after 72 hrs by Annexin-V/propidium iodide staining based flow cytometry. The format is functional, cell-based. For orientation: Flow cytometry measures light scatter and fluorescence of single cells or particles in a stream.
Experiment [5] concerns MV4-11. Description: Induction of apoptosis in human MV4-11 cells harboring MLL-AF4 fusion protein assessed as necrotic cells at 5 uM after 72 hrs by Annexin-V/propidium iodide staining based flow cytometry (reference value: 0.15%). It is filed as functional.
Experiment [6] relates to MV4-11. Description: Induction of apoptosis in human MV4-11 cells harboring MLL-AF4 fusion protein assessed as late apoptotic cells at 2.5 uM after 72 hrs by Annexin-V/propidium iodide staining based flow cytometry (reference value: 21.6%). It is filed as functional.
Experiment [7] addresses T1, Histone-lysine N-methyltransferase 2A/WDR5 (Homo sapiens). Briefly: Inhibition of MLL1-WDR5 protein-protein interaction in human MV4-11 cells harboring MLL-AF4 fusion protein assessed as inhibition of MLL1 histone methyltransferase activity by measuring reduction in H3K4me2 level after 7 days by Western blot method. The format is cell-based. The essentials:
as §2

Experiment [8] addresses MLL1/ASH2L/RBBP5/WDR5 complex (Homo sapiens, UniProt P61964+Q03164+Q15291+Q9UBL3). Briefly: Inhibition of recombinant MLL1/ASH2L/RBBP5/WDR5 complex histone methyltransferase activity (unknown origin) by AlphaScreen assay. It is filed as protein-complex assay.
Experiment [9] has as its target WD repeat-containing protein 5 (Homo sapiens, UniProt P61964). Briefly: Binding affinity to human WDR5 by isothermal titration calorimetry.
Experiment [10] has as its target T1, Histone-lysine N-methyltransferase 2A/WDR5 (Homo sapiens). Description: Inhibition of MLL1-WDR5 protein-protein interaction in human MV4-11 cells harboring MLL-AF4 fusion protein assessed as inhibition of Meis-1 gene expression after 7 days by RT-PCR method. It is filed as cell-based. The essentials:
as §3

The test system of experiment [11] is MV4-11. Briefly: Induction of apoptosis in human MV4-11 cells harboring MLL-AF4 fusion protein assessed as viable cells at 2.5 uM after 72 hrs by Annexin-V/propidium iodide staining based flow cytometry (reference value: 73.8%). The settings on record: MV4-11, 72 h, read-out: Activity. The format is functional.
The test system of experiment [12] is MV4-11. Briefly: Induction of apoptosis in human MV4-11 cells harboring MLL-AF4 fusion protein assessed as early apoptotic cells at 5 uM after 72 hrs by Annexin-V/propidium iodide staining based flow cytometry (reference value: 4.45%). The format is functional.
Experiment [13] in a line: Antiproliferative activity against human MV4-11 cells harboring MLL-AF4 fusion protein after 72 hrs by CCK8 assay. The format is functional, cell-based. The settings on record: MV4-11, 72 h. On the technique in general: Tetrazolium dyes change colour on reduction, which living cells bring about.
The test system of experiment [14] is MV4-11. Briefly: Induction of apoptosis in human MV4-11 cells harboring MLL-AF4 fusion protein assessed as viable cells at 10 uM after 72 hrs by Annexin-V/propidium iodide staining based flow cytometry (reference value: 73.8%). The settings on record: MV4-11, 72 h, read-out: Activity. It is filed as functional.
The target in experiment [15] is T1, Histone-lysine N-methyltransferase 2A/WDR5 (Homo sapiens). Description: Inhibition of MLL1-WDR5 protein-protein interaction in human MV4-11 cells harboring MLL-AF4 fusion protein assessed as inhibition of Hoxa9 gene expression after 7 days by RT-PCR method. The format is cell-based. The essentials:
as §3

The test system of experiment [16] is MV4-11. Description: Induction of apoptosis in human MV4-11 cells harboring MLL-AF4 fusion protein assessed as necrotic cells at 10 uM after 72 hrs by Annexin-V/propidium iodide staining based flow cytometry (reference value: 0.15%). It is filed as functional.
Experiment [17] deals with MV4-11. Briefly: Induction of apoptosis in human MV4-11 cells harboring MLL-AF4 fusion protein assessed as late apoptotic cells at 5 uM after 72 hrs by Annexin-V/propidium iodide staining based flow cytometry (reference value: 21.6%). The format is functional.
Experiment [18] has as its system MV4-11. Briefly: Induction of apoptosis in human MV4-11 cells harboring MLL-AF4 fusion protein assessed as late apoptotic cells at 10 uM after 72 hrs by Annexin-V/propidium iodide staining based flow cytometry (reference value: 21.6%). It is filed as functional.
For experiment [19], the target named is T1, Histone-lysine N-methyltransferase 2A/WDR5 (Homo sapiens). Briefly: Inhibition of MLL1-WDR5 protein-protein interaction in human MV4-11 cells harboring MLL-AF4 fusion protein assessed as inhibition of Meis-1 gene expression at 2.5 uM after 7 days by RT-PCR method relative to control. The format is cell-based. In a few lines: as §1
Experiment [20] relates to MV4-11. Description: Induction of apoptosis in human MV4-11 cells harboring MLL-AF4 fusion protein assessed as early apoptotic cells at 2.5 uM after 72 hrs by Annexin-V/propidium iodide staining based flow cytometry (reference value: 4.45%). The format is functional.
The test system of experiment [21] is MV4-11. Briefly: Induction of apoptosis in human MV4-11 cells harboring MLL-AF4 fusion protein assessed as necrotic cells at 2.5 uM after 72 hrs by Annexin-V/propidium iodide staining based flow cytometry (reference value: 0.15%). It is filed as functional.
Experiment [22] concerns MV4-11. Description: Induction of apoptosis in human MV4-11 cells harboring MLL-AF4 fusion protein assessed as viable cells at 5 uM after 72 hrs by Annexin-V/propidium iodide staining based flow cytometry (reference value: 73.8%). The format is functional. Particulars: MV4-11, 72 h, read-out: Activity.
Experiment [23] concerns MV4-11. Briefly: Induction of apoptosis in human MV4-11 cells harboring MLL-AF4 fusion protein assessed as early apoptotic cells at 10 uM after 72 hrs by Annexin-V/propidium iodide staining based flow cytometry (reference value: 4.45%). The format is functional.
Experiment [24] has as its target T1, Histone-lysine N-methyltransferase 2A/WDR5 (Homo sapiens). Description: Inhibition of MLL1-WDR5 protein-protein interaction in human MV4-11 cells harboring MLL-AF4 fusion protein assessed as inhibition of Meis-1 gene expression at 10 uM after 7 days by RT-PCR method relative to control. The format is cell-based. The essentials: as §3
A short description of experiment [25]: Antiproliferative activity against human MV4-11 cells harboring MLL-AF4 fusion protein by CellTiter-Glo assay. It is filed as functional, cell-based. The essentials: (§4)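 Proliferation assay in leukaemia cell lines with or without an MLL fusion. MV4-11 (MLL-AF4) gives an IC50 from concentration–response. K562 carries no MLL fusion protein; compounds are tested at a single 35 μM, reported as % remaining growth activity (IC50 where determined).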

Experiment [26] in a line: Growth inhibition of human K562 cells after 7 days by MTS assay. Particulars: K562, 168 h. It is filed as functional, cell-based. In a few lines: as §4

Regarding `Cc1c(F)c(N)cc(C(=O)Nc2cc(-c3ccc(N)cc3)ccc2N2CCN(C)CC2)c1Cl`, the inhibition in experiment [1] is 50%; in experiment [3], 80%; in experiment [7] it was “Dose-dependent effect”; in [10], “Dose-dependent effect”; in experiment [15], “Dose-dependent effect”; in experiment [19] it was 50%. Besides, the inhibition in experiment [24] worked out at 80%. The inhibition result in experiment [2] is “Active”. Also, the Activity result in [4] is “Dose-dependent effect”; in [5], 0%; in experiment [6] it was 23.55%; in experiment [12], 7.95%; in experiment [16] it was 0.15%; in [17], 33.55%. In addition, the Activity in experiment [18] is 49.75%; in experiment [20], 5.5%; in experiment [21], 0.05%; in [23] it was 13.8%. Besides, the 50% inhibitory concentration (IC50) in [8] was determined as 1.65 µM; in [13] it was 17.7 µM. For the same compound, binding in experiment [9] was put at a Kd of 0.202 µM. Also, in experiment [11], the viability at 2.5 µM amounted to 70.9%. Further, in [14], the viability at 10 µM was found to be 36.3%. Besides, the viability at 5 µM in experiment [22] was determined as 58.5%.

In the case of `CCC(CC)(NC(=O)C(C)C)C(=O)N[C@@H](CCCNC(=N)N)C(=O)NC1(C(=O)NC(c2ccc(F)cc2)c2ccc(F)cc2)CCCC1`, the IC50 is 25 µM in [25] and 37.8 µM in experiment [26].

Broadly, the inhibition is the drop in the measured response relative to a control, in per cent. By IC50 is commonly meant the point on the concentration scale where inhibition reaches its midpoint. The Kd is the concentration at which binding is half-saturated.
